# Measurements: ChEMBL document CHEMBL5058577, “EUbOPEN Chemogenomics Library 2 (Multiplex)” (2022)
# Test system: HEK-293T
# Experiment: Multiplex assay against HEK293T
# Format: toxicity, cell-based
# Settings: human
# In short: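 Imaging took place on a CQ1 microscope at 37°C and 5% CO2 once compound had been added to live cells stained at seeding with Hoechst33342, BioTracker Green Microtubule Cytoskeleton Dye, MitoTracker Red and Annexin V Alexa Fluor 680. CellPathfinder machine-learning gating classed cells as Hoechst high-intensity objects or normal cells, classed normal cells as having healthy, pyknosed or fragmented nuclei, and classed pyknosed cells as mitotic or apoptotic. Tubulin, mitochondrial-mass and membrane-permeability phenotypes are per cents of the healthy-nucleus cells.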
# [1] = 12 h, 1 µM, compound concentration 1 uM, replicate 1
# [2] = 12 h, 1 µM, compound concentration 1 uM, replicate 2
# [3] = 12 h, 10 µM, compound concentration 10 uM, replicate 1
# [4] = 12 h, 10 µM, compound concentration 10 uM, replicate 2
# [5] = 24 h, 1 µM, compound concentration 1 uM, replicate 1
# [6] = 24 h, 1 µM, compound concentration 1 uM, replicate 2
# [7] = 24 h, 10 µM, compound concentration 10 uM, replicate 1
# [8] = 24 h, 10 µM, compound concentration 10 uM, replicate 2
# [9] = 48 h, 1 µM, compound concentration 1 uM, replicate 1
# [10] = 48 h, 1 µM, compound concentration 1 uM, replicate 2
# [11] = 48 h, 10 µM, compound concentration 10 uM, replicate 1
# [12] = 48 h, 10 µM, compound concentration 10 uM, replicate 2
smiles,measurement,setting,value
O=C1[C@H](Cc2ccc(O)cc2)N2C(=O)CCN(C(=O)NCc3ccccc3)[C@H]2CN1Cc1cccc2ccccc12,Population Apoptotic (%),[1],44%
same,Population Fragmented Nuclei (%),[1],6%
same,Population Healthy Nuclei (%),[1],80%
same,Population Hoechst High Intensity Objects (%),[1],6%
same,Population Membrane Permeable-Phenotype (%),[1],0%
same,Population Mitochondria Different-Phenotype (%),[1],54%
same,Population Mitotic Cells (%),[1],55%
same,Population Normal (%),[1],93%
same,Population Pyknosed Nuclei (%),[1],12%
same,Population Tubulin-Different-Phenotype (%),[1],46%
same,Total Cell Count,[1],374
same,Population Apoptotic (%),[2],46%
same,Population Fragmented Nuclei (%),[2],7%
same,Population Healthy Nuclei (%),[2],78%
same,Population Hoechst High Intensity Objects (%),[2],8%
same,Population Mitochondria Different-Phenotype (%),[2],68%
same,Population Mitotic Cells (%),[2],53%
same,Population Normal (%),[2],91%
same,Population Pyknosed Nuclei (%),[2],13%
same,Population Tubulin-Different-Phenotype (%),[2],33%
same,Total Cell Count,[2],259
same,Population Apoptotic (%),[3],68%
same,Population Fragmented Nuclei (%),[3],5%
same,Population Healthy Nuclei (%),[3],74%
same,Population Hoechst High Intensity Objects (%),[3],11%
same,Population Membrane Permeable-Phenotype (%),[3],0%
same,Population Mitochondria Different-Phenotype (%),[3],90%
same,Population Mitotic Cells (%),[3],31%
same,Population Normal (%),[3],88%
same,Population Pyknosed Nuclei (%),[3],20%
same,Population Tubulin-Different-Phenotype (%),[3],76%
same,Total Cell Count,[3],340
same,Population Apoptotic (%),[4],60%
same,Population Healthy Nuclei (%),[4],82%
same,Population Hoechst High Intensity Objects (%),[4],14%
same,Population Mitochondria Different-Phenotype (%),[4],93%
same,Population Mitotic Cells (%),[4],40%
same,Population Normal (%),[4],85%
same,Population Pyknosed Nuclei (%),[4],11%
same,Population Tubulin-Different-Phenotype (%),[4],67%
same,Total Cell Count,[4],257
same,Population Apoptotic (%),[5],23%
same,Population Fragmented Nuclei (%),[5],7%
same,Population Healthy Nuclei (%),[5],80%
same,Population Hoechst High Intensity Objects (%),[5],7%
same,Population Membrane Permeable-Phenotype (%),[5],0%
same,Population Mitochondria Different-Phenotype (%),[5],49%
same,Population Mitotic Cells (%),[5],76%
same,Population Normal (%),[5],92%
same,Population Pyknosed Nuclei (%),[5],11%
same,Population Tubulin-Different-Phenotype (%),[5],38%
same,Total Cell Count,[5],470
same,Population Apoptotic (%),[6],55%
same,Population Fragmented Nuclei (%),[6],8%
same,Population Healthy Nuclei (%),[6],77%
same,Population Hoechst High Intensity Objects (%),[6],8%
same,Population Mitochondria Different-Phenotype (%),[6],47%
same,Population Mitotic Cells (%),[6],45%
same,Population Normal (%),[6],91%
same,Population Pyknosed Nuclei (%),[6],14%
same,Population Tubulin-Different-Phenotype (%),[6],24%
same,Total Cell Count,[6],305
same,Population Apoptotic (%),[7],68%
same,Population Fragmented Nuclei (%),[7],7%
same,Population Healthy Nuclei (%),[7],75%
same,Population Hoechst High Intensity Objects (%),[7],11%
same,Population Membrane Permeable-Phenotype (%),[7],0%
same,Population Mitochondria Different-Phenotype (%),[7],94%
same,Population Mitotic Cells (%),[7],31%
same,Population Normal (%),[7],88%
same,Population Pyknosed Nuclei (%),[7],16%
same,Population Tubulin-Different-Phenotype (%),[7],65%
same,Total Cell Count,[7],278
same,Population Apoptotic (%),[8],74%
same,Population Fragmented Nuclei (%),[8],9%
same,Population Healthy Nuclei (%),[8],77%
same,Population Hoechst High Intensity Objects (%),[8],14%
same,Population Mitochondria Different-Phenotype (%),[8],95%
same,Population Mitotic Cells (%),[8],25%
same,Population Normal (%),[8],85%
same,Population Pyknosed Nuclei (%),[8],12%
same,Population Tubulin-Different-Phenotype (%),[8],70%
same,Total Cell Count,[8],249
same,Population Apoptotic (%),[9],30%
same,Population Fragmented Nuclei (%),[9],14%
same,Population Healthy Nuclei (%),[9],78%
same,Population Hoechst High Intensity Objects (%),[9],4%
same,Population Membrane Permeable-Phenotype (%),[9],0%
same,Population Mitochondria Different-Phenotype (%),[9],34%
same,Population Mitotic Cells (%),[9],69%
same,Population Normal (%),[9],95%
same,Population Pyknosed Nuclei (%),[9],6%
same,Population Tubulin-Different-Phenotype (%),[9],26%
same,Total Cell Count,[9],730
same,Population Apoptotic (%),[10],50%
same,Population Fragmented Nuclei (%),[10],11%
same,Population Healthy Nuclei (%),[10],81%
same,Population Hoechst High Intensity Objects (%),[10],3%
same,Population Mitochondria Different-Phenotype (%),[10],29%
same,Population Mitotic Cells (%),[10],50%
same,Population Normal (%),[10],96%
same,Population Pyknosed Nuclei (%),[10],7%
same,Population Tubulin-Different-Phenotype (%),[10],19%
same,Total Cell Count,[10],472
same,Population Apoptotic (%),[11],71%
same,Population Fragmented Nuclei (%),[11],8%
same,Population Healthy Nuclei (%),[11],79%
same,Population Hoechst High Intensity Objects (%),[11],10%
same,Population Membrane Permeable-Phenotype (%),[11],0%
same,Population Mitochondria Different-Phenotype (%),[11],94%
same,Population Mitotic Cells (%),[11],28%
same,Population Normal (%),[11],89%
same,Population Pyknosed Nuclei (%),[11],11%
same,Population Tubulin-Different-Phenotype (%),[11],63%
same,Total Cell Count,[11],297
same,Population Apoptotic (%),[12],57%
same,Population Fragmented Nuclei (%),[12],11%
same,Population Healthy Nuclei (%),[12],73%
same,Population Hoechst High Intensity Objects (%),[12],20%
same,Population Mitochondria Different-Phenotype (%),[12],88%
same,Population Mitotic Cells (%),[12],42%
same,Population Normal (%),[12],79%
same,Population Pyknosed Nuclei (%),[12],14%
same,Population Tubulin-Different-Phenotype (%),[12],72%
same,Total Cell Count,[12],232
